Screens from PubChem.
RORA inh – inhibitors of human nuclear receptor RORA. CHO-K1 Gal4-RORA LBD luciferase reporter, luminescence. P35398. inhibition, % at 10 µM. 65,000 compounds, 0.43% hits;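 active means inhibition above the mean of all tested compounds plus 3 SD, cut at about 52% in these data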
Target sequence (P35398 whole entry, looked up, the tested form may be a part): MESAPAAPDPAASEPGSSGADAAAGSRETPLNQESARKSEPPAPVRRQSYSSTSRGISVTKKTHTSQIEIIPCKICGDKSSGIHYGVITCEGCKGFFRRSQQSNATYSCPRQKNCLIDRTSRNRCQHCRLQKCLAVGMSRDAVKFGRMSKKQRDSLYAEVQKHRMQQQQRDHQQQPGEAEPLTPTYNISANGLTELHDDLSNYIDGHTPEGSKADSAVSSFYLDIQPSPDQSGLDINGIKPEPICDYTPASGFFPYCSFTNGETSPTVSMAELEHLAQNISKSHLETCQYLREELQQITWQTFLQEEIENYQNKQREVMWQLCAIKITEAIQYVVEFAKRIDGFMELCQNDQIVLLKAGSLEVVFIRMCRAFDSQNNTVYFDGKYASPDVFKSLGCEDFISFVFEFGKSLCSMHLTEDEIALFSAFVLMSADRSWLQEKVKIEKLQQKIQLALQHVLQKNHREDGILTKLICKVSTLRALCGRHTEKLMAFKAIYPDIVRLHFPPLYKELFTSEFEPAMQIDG
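Material: transiently transfected CHO-K1 cells, Gal4-DBD/human RORA-LBD fusion plus 5xGal4-luciferase reporter; doses: single concentration per compound, 10 µM final; incubation: 20 h at 37 °C; detection: luminescence from basal luciferase reporter expression; read-out: % inhibition of basal luciferase versus +RORA/-RORA DMSO controls; replication: tested once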
A number is an active result; 0 = inactive. This is one part of a sample in which hits are shown more often than they occur.

SMILES	RORA inh
Cn1c(-n2c(CCN3C(=O)c4ccccc4C3=O)nc3ccccc3c2=O)nc2ccccc21	0
CCCn1c(-c2ccc(OC)cc2)nc2nc3ccccc3nc21	0
Cc1cccc(-n2ncc3c(N4CCOCC4)ncnc32)c1	67.3
N#Cc1c(NC(=O)CSc2nc(N)cc(=O)[nH]2)sc2c1CCCCCC2	52.2
COc1ccc(C(=O)Nn2c(SCC(=O)NCc3ccco3)nc3ccccc3c2=O)cc1	59.3
COc1ccc2nc(N3CCCCC3)c(C#N)cc2c1	0
CSCCC(NC(=O)c1ccco1)C(=O)O (stereo unspecified)	0
O=C(CSc1nc2ccccc2c(=O)n1Cc1ccco1)c1ccc(F)cc1	0
COc1ccc(OCCCSc2ncccn2)cc1	0
O=c1c2c3n(c(=O)nc2[nH]n1-c1ccccc1)CCCCC3	0
CC(C)C1N(S(=O)(=O)c2ccccc2)CCN1S(=O)(=O)c1ccccc1	0
C=CCn1c(C)cc(C(=O)COc2nncc3ccccc23)c1C	0
Cc1ccc(-c2nc(-c3ccccn3)no2)cc1Cl	81
CCCCC(=O)Nc1ccc(NC(=O)c2cc(OC)c(OC)c(OC)c2)cn1	0
COc1ccccc1-c1nnc(SCC(=O)Nc2nc(-c3ccccc3)cs2)n1C	0
CCOc1cc(N2CCOCC2)c(OCC)cc1NS(=O)(=O)c1ccc(Cl)s1	0
CCN(CC)S(=O)(=O)c1cccc(-c2nnc(SC(C)C#N)n2Cc2ccccc2)c1 (stereo unspecified)	0
Cc1cc(C)n2nc(SCC(=O)c3cc(C)n(-c4cc(C)on4)c3C)nc2n1	55
Nc1c(C(=O)Nc2ccc(Cl)cc2)oc2ccccc12	0
C(=N\n1cnnc1)/c1cccc(Oc2ccccc2)c1	0
O=C(Nc1ccccc1N1CCN(C(=O)c2ccccc2)CC1)c1cc2ccccc2o1	0
CCN(CC)c1ccc2cc(NC(=O)CCC(=O)O)c(=O)oc2c1	66.2
Cc1cccc(-c2noc(Cc3ccc(Cl)cc3)n2)c1	0
COc1ccc(C(=O)NC(=O)Nc2cc(C)ccn2)cc1	70
CCOC(=O)C1CCN(C(=O)CNS(=O)(=O)c2ccc(Br)s2)CC1	0
SMILES	RORA inh
O=C(COC(=O)c1cc(=O)[nH]c2ccccc12)NC(=O)NC1CCCCC1	0
CCCn1c(C)cc(C(=O)CN2C(=O)c3ccccc3C2=O)c1C	0
O=C(CSc1nccc2ccccc12)N1CCN(Cc2ccc3c(c2)OCO3)CC1	0
Cc1ccc(-n2ncc(-c3nnc(SCC(=O)NC4CCCC4)o3)c2N)cc1C	0
CCC(C)NC(=O)C1CCCN(C(=O)Nc2ccc(F)cc2)C1 (stereo unspecified)	0
CN(C)c1ccc(NC(=S)c2ccccn2)cc1	84
CC(=O)c1c(C)[nH]c(C(=O)OCCCCN2C(=O)c3ccccc3C2=O)c1C	77.7
COc1ccc2cc(CCNC(=O)C3CCCC3)c(=O)[nH]c2c1	0
Cc1csc(NC(=O)CSc2nnc(-c3ccoc3C)o2)n1	0
CC(C)[C@H](NC(=O)[C@@H]1CSCN1C(=O)OC(C)(C)C)C(=O)NCC1CCC(C(=O)O)CC1 (stereo partly specified)	0
Cc1cc(C(=O)CSc2nnc(-c3ccccc3)n2-c2ccccc2)c(C)n1-c1ncn[nH]1	0
CCN(CC)S(=O)(=O)c1ccc(NC(=O)c2ccccn2)cc1	0
Cc1ccnc(NC(=O)Nc2ccc(F)cc2)c1	0
CC(C)c1ccc(C(=O)CSc2ncn[nH]2)cc1	0
COc1ccc(N2CCN(C(=O)C3CCC(Cn4c(=S)[nH]c5ccccc5c4=O)CC3)CC2)cc1 (stereo unspecified)	0
CC1CCCN(c2ncnc3c2cnn3-c2ccc(Cl)cc2)C1 (stereo unspecified)	84.0
COC(=O)C(O)(NC(=O)NC(C)=O)C(F)(F)F (stereo unspecified)	0
CCOc1ccc(-c2cc(CCCC(=O)Nc3cccc(OC)c3)no2)cc1	0
CCC(=O)Nc1cccc(-c2nnc(SCC(=O)c3ccccc3)n2C)c1	0
NCCCCCc1nnc(SCc2ccccc2Cl)o1	56.7
O=C(Nc1cccc(Br)c1)c1ccn[nH]1	0
CCN(C1CCCCC1)S(=O)(=O)c1ccc(S(=O)(=O)NCc2ccncc2)cc1	69
COc1ccc(C(=O)Cn2c(N3CCOCC3)nc3ccccc32)cc1OC	0
Nc1ccc2oc(-c3cc(Br)ccc3Cl)nc2c1	58
Cc1cccc(-n2ncc3c(NCCCO)ncnc32)c1	0
SMILES	RORA inh
COc1ccc(S(=O)(=O)N2CCC(n3cnc4cc(C(F)(F)F)ccc43)CC2)cc1	0
COc1ccc(C2(C(=O)NCC3CCCO3)CCOCC2)cc1 (stereo unspecified)	0
Cc1sc2nc3n(c(=O)c2c1C)Cc1ccccc1-3	0
Cc1ccc(-c2nc(-c3ccccn3)no2)cc1	90
CCCc1cc(=O)[nH]c(SCC(=O)Nc2cc3c(cc2C(C)=O)OCO3)n1	0
Clc1ccc(OCCN2CCN(c3ncnc4sccc34)CC2)cc1	80.9
Cc1cc(C)n2nc(SCc3cc(=O)n4ccccc4n3)nc2n1	0
c1ccc(-n2ncc3c(N4CCCCC4)ncnc32)cc1	62.0
COc1ccc(CNC(=O)CSc2nnnn2Cc2ccccc2)cc1	0
O=C(O)CNC1=NCCC1	0
CN(CC(=O)NC1CCCCC1)S(=O)(=O)c1cccc2nsnc12	0
Cc1nc2c(ccc3nc(NC(=O)c4ccc5c(c4)OCCO5)sc32)s1	0
CC(C)(C)NC(=O)Cn1c(SCC(=O)NC2CCCCC2)nc2ccccc21	0
COC(=O)c1c(-c2cccs2)csc1NC(=O)c1cccnc1	0
CC(=O)Nc1nc2cc3c(cc2s1)OCO3	0
Cc1cccc(NC(=O)CSc2nnc(-c3cc(C)n(-c4ccccc4)c3C)o2)c1C	62.8
COC(=O)c1ccc(NC(=O)C2CCCN(S(=O)(=O)c3cnc[nH]3)C2)cc1 (stereo unspecified)	0
N#Cc1c(NC(=O)CSc2ncn[nH]2)sc2c1CCCCC2	87.9
O=C(NCc1ccco1)Nc1ccc(Br)cc1Cl	0
Cc1cc(C)c(NC(=O)Cn2c(=O)n(Cc3ccco3)c(=O)c3ccccc32)c(C)c1	0
CC(C)n1c(=S)[nH]c2c1c(=O)[nH]c(=O)n2C	0
COC(=O)c1cc(-c2ccccc2)n(CC(=O)O)c1C	0
CCN(CC)c1ccc(NC(=O)C2CC3CCC2C3)cc1 (stereo unspecified)	0
Cc1ccc(C)n1-c1ccc(N2CCOCC2)nc1	0
Cn1c(N2CCN(c3ccccn3)CC2)nc2c1c(=O)n(Cc1ccc(Cl)cc1)c(=O)n2C	0
SMILES	RORA inh
COc1ccc(NC(=O)CN2CCN(CC(=O)Nc3ccccc3F)CC2)c(OC)c1	0
CC1CCN(C(=O)CN2C(=O)C(C)(C)Oc3ccc(C(=O)NC4CCCC4)cc32)CC1	0
Cc1cc(C(=O)Nc2ccccn2)no1	0
CC(=O)N1CCc2c(sc(NC(=O)c3ccc4c(c3)OCCO4)c2C#N)C1	0
CCN(Cc1ccccc1)C(=O)CCCOc1ccccc1	0
COc1cc2c(cc1OC)C(=NCCC(=O)O)NC(C)(C)C2	0
COc1ccc(NC(=O)C(c2ccc(C)cc2)N(C)C(=O)c2cnccn2)cc1 (stereo unspecified)	0
O=S(=O)(c1ccc(S(=O)(=O)N2CCCC2)cc1)N1CCCCCC1	0
CC(C)OCCCNC(=O)C1CCC(=O)N1C(C)C (stereo unspecified)	0
O=C(Nc1ccc(N2CCOCC2)c(Cl)c1)C1CCCCC1	0
COc1ccc(OC)c(-c2cc(C(=O)NCc3ccco3)no2)c1	0
